This is an account of results in the array DNA melting data of Ke et al. (doi:10.1101/2024.01.08.574731).

Series [1] is described as follows: melting temperature; fluorescence melt of hairpins on a sequencing array, two-state fit, raised by 9.35 °C to match UV melts. The following applies: sodium 0.088 M. A digest of the protocol:
(§1)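 Melting temperature and folding enthalpy were obtained by bootstrapped two-state fitting. Fits used Cy3 fluorescence of library hairpins with annealed Cy3 and quencher oligos on a sequenced MiSeq flow cell, imaged in 50 mM Na-HEPES pH 8.0, 25 mM NaCl in 2.5 °C steps up to 60 °C and normalised to pre-quench Cy3 and control constructs. Four replicates were combined by inverse-variance weighting, and fitted temperatures were raised by 9.35 °C to match UV melts.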

A short description of series [2]: folding enthalpy; higher = less favourable; fluorescence melt of hairpins on a sequencing array, two-state fit. The following applies: sodium 0.088 M. A digest of the protocol: as §1

GGCAATGGAAACGTTGCC (((((.(....).))))): the Tm in series [1] was determined as 54.5 °C. The folding enthalpy in series [2] was -56.8 kcal/mol.
The corresponding values for GGCAATGGAAACGTTGTC (.(((.(....).))).) are 35.8 °C and -25.9 kcal/mol.
The corresponding values for GGCACAGAAATGTGCC ((((((....)))))) are 66.5 °C and -35.9 kcal/mol.
In the same order, the values of GGCACAGGAAACCATGCC ((((..(....)..)))) are 36.1 °C and -16.3 kcal/mol.
For GGCACAGGAAACTACGCC (((..((....))..))), the Tm in series [1] turned out to be 39.8 °C. In addition, the folding enthalpy in series [2] was -29.9 kcal/mol.
For GGCACCCGAAAGGGCGCC (((.(((....))).))), in series [1], the Tm was 69 °C. Moreover, the folding enthalpy in series [2] was -31.7 kcal/mol.
In the same order, the values of GGCACCGAAAGGTGAGCC ((((((....)))..))) are 52.6 °C and -13.3 kcal/mol.
For the sequence GGCACCGAAAGGTTGGCC ((((((....)))..))), the Tm in series [1] is 53.3 °C. Moreover, in series [2], the folding enthalpy was -28.1 kcal/mol.
GGCACCGCGAAAGCGGCC (((..(((....)))))): in series [1], the Tm was 40 °C. In addition, the folding enthalpy in series [2] was -8.53 kcal/mol.
In the case of GGCACCGGAAACAGTGCC (((((.(....).))))), in series [1], the Tm came out at 53.9 °C. Moreover, the folding enthalpy in series [2] is -30.9 kcal/mol.
In the same order, the values of GGCACCGGAAACGGTGTC (.(((((....))))).) are 59.9 °C and -24.8 kcal/mol.
For the sequence GGCACGGGAAACCACGCC (((..((....))..))), the Tm in series [1] was determined as 46.2 °C. In addition, the folding enthalpy in series [2] was -28.8 kcal/mol.
The corresponding values for GGCACGGGAAACCGCGCC (((.(((....))).))) are 63.5 °C and -44.1 kcal/mol.
In the same order, the values of GGCACGGGAAACTGTGCC (((((.(....).))))) are 62.2 °C and -41.4 kcal/mol.
The corresponding values for GGCACTTCGAAAGAAGCC (((..(((....)))))) are 32.2 °C and -9.16 kcal/mol.
As to GGCAGACGAAAGTCAGCC (((.(((....))).))), in series [1], the Tm worked out at 64.4 °C. For the same sequence, the folding enthalpy in series [2] was -32.8 kcal/mol.
For the sequence GGCAGACGAAAGTCCGCC (((.(((....))).))), in series [1], the Tm is 60.2 °C. The folding enthalpy in series [2] was -39.2 kcal/mol.
In the same order, the values of GGCAGAGGAAACTCCGCC (((.(((....))).))) are 47.5 °C and -28.1 kcal/mol.
Consider GGCAGAGGAAACTCTGCC (((((((....))))))), for which the Tm in series [1] worked out at 67.6 °C. For the same sequence, in series [2], the folding enthalpy is -40.2 kcal/mol.
In the same order, the values of GGCAGCGAAAGCTCAGCC ((((((....)))..))) are 51 °C and -18.4 kcal/mol.
On to GGCAGCGAAAGCTCGCC ((((((....))).))), for which the Tm in series [1] was 61.4 °C. Moreover, in series [2], the folding enthalpy is -22.5 kcal/mol.
For GGCAGCGAAAGCTCTGCC ((((((....)))..))), in series [1], the Tm was 52.4 °C. Further, in series [2], the folding enthalpy was -24.5 kcal/mol.
The corresponding values for GGCAGCGAAAGCTGAGCC ((((((....)))..))) are 51.9 °C and -14.1 kcal/mol.
Consider GGCAGCGAAAGCTTTGCC ((((((....)))..))), for which the Tm in series [1] came out at 51.6 °C. Moreover, the folding enthalpy in series [2] is -18.1 kcal/mol.
As to GGCAGCGGAAACACTGCC (((((.(....).))))), the Tm in series [1] stood at 55.1 °C. Moreover, in series [2], the folding enthalpy was -41 kcal/mol.
As to GGCAGGGAAACCTGCC ((((((....)))))), the Tm in series [1] turned out to be 69.3 °C. In series [2], the folding enthalpy was -30.2 kcal/mol.
In the same order, the values of GGCAGGTCGAAAGACGCC (((..(((....)))))) are 53.5 °C and -24 kcal/mol.
For GGCAGTCGAAAGACGGCC (((.(((....))).))), the Tm in series [1] was determined as 67.8 °C. Also, the folding enthalpy in series [2] is -36.4 kcal/mol.
For the sequence GGCATACCGAAAGGTGCC (((..(((....)))))), in series [1], the Tm was 53.3 °C. In addition, the folding enthalpy in series [2] is -39.5 kcal/mol.
In the same order, the values of GGCATAGGAAACCATGCC (((((.(....).))))) are 48.7 °C and -30 kcal/mol.
The corresponding values for GGCATCCCGAAAGGGGCC (((..(((....)))))) are 52.3 °C and -18.9 kcal/mol.
For the sequence GGCATCGAAAGATATGCC ((((((....)))..))), the Tm in series [1] came to 47.5 °C. For the same sequence, in series [2], the folding enthalpy was -28.1 kcal/mol.
As to GGCATCGAAAGATGAGCC ((((((....)))..))), the Tm in series [1] came to 44.1 °C. Moreover, the folding enthalpy in series [2] is -17 kcal/mol.
In the same order, the values of GGCATCGAAAGATTGGCC ((((((....)))..))) are 44.2 °C and -22.2 kcal/mol.
Turning to GGCATGCCGAAAGGCGCC (((..(((....)))))), in series [1], the Tm amounted to 57.5 °C. The folding enthalpy in series [2] was -16 kcal/mol.
For GGCATGGGAAACTGTGCC ((((..(....)..)))), in series [1], the Tm is 48.2 °C. The folding enthalpy in series [2] was -29.8 kcal/mol.
